Measurements reported in article PMC11370311 (Cell reports, 2024).

What was measured:
[1] = tested on: interaction between GFP-SART3 and endogenous fibrillarin; assay: Co-IP of GFP-SART3 with endogenous fibrillarin; assay type: cell-based, human; settings: HEK293T; 3 days; 10uM EPZ015666 or 1uM MS023; IP/western blot
Outline: (§1)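 HEK293T cells were grown at 37°C in DMEM with 10% FBS and 1% antibiotic-antimycotic, then transfected at 80% confluence using lipofectamine 2000. They were treated with 10uM EPZ015666 (PRMT5) or 1uM MS023 (PRMT1) for 3 days. Lysates were made in mild buffer (10mM Tris pH 7.5, 150mM NaCl, 0.5mM EDTA, 0.5% NP-40, protease inhibitors). Anti-GFP on Protein A/G beads was incubated with lysate 2 h at 4°C, then SDS-PAGE, PVDF, ECL western.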

[2] = tested on: interaction between GFP-SART3 and endogenous coilin; assay: Co-IP of GFP-SART3 with endogenous coilin; assay type: cell-based, human; settings: HEK293T; 3 days; 10uM EPZ015666 or 1uM MS023; IP/western blot
Outline: as §1

[3] = tested on: interaction between SART3 and the representative spliceosomal proteins; assay: Co-IP of GFP-SART3 with representative spliceosomal proteins; assay type: cell-based, human; settings: HeLa, 10uM EPZ015666, 3 days, IP/western blot
Outline: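 HeLa SART3-KO clones were made by lentiCRISPRv2 and blasticidin 10 μg/mL, then single-cell cloned. They were restored by lentiviral GFP-SART3 (WT, Y112A or W377A) with puromycin 2 μg/mL selection. Lysates in mild NP-40 buffer were incubated with anti-GFP on Protein A/G beads, 2 h at 4°C, washed three times and boiled. Partners were detected by SDS-PAGE/PVDF western with HRP secondary and ECL on X-ray film.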

[4] = tested on: GST-SART3(HAT) (N + C); assay: Biotinylated GAR peptide pull-down of GST-SART3; assay type: binding; settings: 2 μg GST-tagged protein, 1h at 4°C, western blot, repeated three times
Outline: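 Streptavidin beads loaded with biotinylated GAR peptides (1 h, 4°C, rocking): fibrillarin unmethylated, ADMA or SDMA; coilin unmethylated, or SDMA at Arg 1–3 or 3–5. After 3 washes in mild lysis buffer (10 mM Tris/Cl pH 7.5, 0.5 mM EDTA, 0.5% NP-40), beads took 2 μg GST protein for 1 h at 4°C with rocking. Coilin pull-downs also ran in RIPA. Bound protein was eluted and read by western blot.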

[5] = tested on: SND1; assay: GFP-Trap IP-MS of GFP-RMET; assay type: cell-based, human; settings: HEK293T, with vs without AdOx, 3 days, label-free MS
Outline: (§2)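 HEK293T cells at 80% confluence were transfected with GFP-RMET using lipofectamine 2000. Half the cells got 25uM AdOx for 3 days. Lysis was in mild buffer (10 mM Tris/Cl pH 7.5, 150 mM NaCl, 0.5 mM EDTA, 0.5% NP-40) with protease inhibitors, then sonication and clearing. GFP-trap agarose ran 2 h at 4°C, followed by washing, elution, gel and LC-MS. Peptide counts per protein were taken at 1% protein FDR, 2 peptides minimum, and 0.1% peptide FDR.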

[6] = tested on: SMN; assay: GFP-Trap IP-MS of GFP-RMET; assay type: cell-based, human; settings: HEK293T, with vs without AdOx, 3 days, label-free MS
Outline: as §2

[7] = tested on: PRMT1; assay: GFP-Trap IP-MS of GFP-RMET; assay type: cell-based, human; settings: HEK293T, AdOx-treated, 3 days, label-free MS
Outline: (§3)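 HEK293T cells were transfected with GFP-RMET; half were treated with 25uM AdOx for 3 days. Cells were lysed in mild NP-40 buffer with protease inhibitors and sonicated, and cleared lysate was captured on GFP-trap agarose 2 h at 4°C. Eluates were gel-separated and the excised bands analysed by nanoLC-MS/MS on an Orbitrap Fusion. Sequest HT searching used 10 ppm MS and 0.6 Da MS/MS tolerance, with 1% protein FDR (2 peptides) and 0.1% peptide FDR. Peptide counts per protein were reported.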

[8] = tested on: PRMT5; assay: GFP-Trap IP-MS of GFP-RMET; assay type: cell-based, human; settings: HEK293T, AdOx-treated, 3 days, label-free MS
Outline: as §3

[9] = tested on: MEP50; assay: GFP-Trap IP-MS of GFP-RMET; assay type: cell-based, human; settings: HEK293T, AdOx-treated, 3 days, label-free MS
Outline: as §3

[10] = tested on: RIOK1; assay: GFP-Trap IP-MS of GFP-RMET; assay type: cell-based, human; settings: HEK293T, AdOx-treated, 3 days, label-free MS
Outline: as §3

O=C(NC[C@H](O)CN1CCc2ccccc2C1)c1cc(NC2COC2)ncn1 [EPZ015666]
interaction between GFP-SART3 and endogenous fibrillarin [1]: reduced the interaction
interaction between GFP-SART3 and endogenous coilin [2]: reduced the interaction
interaction between SART3 and representative spliceosomal proteins [3]: inhibits the interaction

Biotin-AKGRGMRG[Rme2s]G[Rme2s]G[Rme2s]GHP-Amide
binding of coilin GAR peptide to GST-SART3(HAT) ([4]; biotinylated coilin GAR peptides, mild buffer (300 mM NaCl)): strong interaction

Nc1ncnc2c1ncn2C(C=O)OC(C=O)CO (stereo not shown) [AdOx]
enrichment of SND1 as RMET binder [5]: selectively enriched as RMET binders, exclusively in cells that were not treated with AdOx
enrichment of SMN as RMET binder [6]: selectively enriched as RMET binders, exclusively in cells that were not treated with AdOx
enrichment of PRMT1 with RMET [7]: relatively enriched
enrichment of PRMT5 with RMET [8]: relatively enriched
enrichment of MEP50 with RMET [9]: relatively enriched
enrichment of RIOK1 with RMET [10]: relatively enriched

CC(C)Oc1ccc(-c2c[nH]cc2CN(C)CCN)cc1 [MS023]
interaction between GFP-SART3 and endogenous fibrillarin [1]: this reduced interaction was not observed
interaction between GFP-SART3 and endogenous coilin [2]: this reduced interaction was not observed

GGRGRGGGFRGRGRGGGG-Biotin [unmethylated]
pull-down of GST-SART3(HAT) by fibrillarin GAR peptide ([4]; biotinylated fibrillarin GAR peptides, streptavidin beads, mild buffer (150 mM NaCl)): only the SDMA-modified peptide pulled down GST-SART3(HAT)
